Source: ChEMBL document CHEMBL3596155, “Optimization of rhodanine scaffold for the development of protein-protein interaction inhibitors” (Bioorg Med Chem, 2015)
pEC50, pIC50: −log10 of the molar value. Active and inactive are the calls of the source. No cut-off for these calls is given here.

Experiments:
[1] = target: Human immunodeficiency virus type 1 integrase (Human immunodeficiency virus 1) (UniProt Q7ZJM1); experiment: Inhibition of HIV1 His6-tagged integrase assessed as inhibition of interaction with recombinant flag-tagged LEDGF/p75 at 100 uM incubated for 30 mins prior to substrate addition measured after 1 hr by AlphaScreen assay
Sequence of Human immunodeficiency virus type 1 integrase (Human immunodeficiency virus 1) (Q7ZJM1 as listed by the source): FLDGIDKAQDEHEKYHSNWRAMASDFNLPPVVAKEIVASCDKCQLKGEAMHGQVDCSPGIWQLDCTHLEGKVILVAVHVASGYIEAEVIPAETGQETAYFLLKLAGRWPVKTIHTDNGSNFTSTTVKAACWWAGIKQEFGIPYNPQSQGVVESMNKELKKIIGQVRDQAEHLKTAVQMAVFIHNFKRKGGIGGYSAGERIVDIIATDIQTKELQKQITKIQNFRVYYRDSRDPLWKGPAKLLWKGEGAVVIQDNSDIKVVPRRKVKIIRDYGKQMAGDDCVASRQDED
Method in brief: (§1)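 AlphaScreen in 25 mM Tris-HCl pH 7.4, 150 mM NaCl, 1 mM MgCl2, 0.01% Tween-20 and 0.1% BSA. His6-integrase (300 nM final) was preincubated with compound for 30 min at 4°C. Flag-LEDGF/p75 (100 nM) was then added for 1 h at 4°C. Ni-chelate acceptor and anti-flag donor beads (20 μg/ml each) followed for 1 h at 30°C, protected from light. Acceptor emission was read.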

[2] = Selectivity index, ratio of CC50 for human MT4 cells to EC50 for HIV 3B; format: toxicity, cell-based; details: read-out: Ratio CC50/EC50
Method in brief: (§2)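 HIV(IIIB) stock titrated on MT-4 cells to set the CCID50. MT-4 cells were infected with 100-300 CCID50 in the presence of five-fold serial compound dilutions. Protection from virus-induced cytopathic effect was read spectrophotometrically as MTT reduction to formazan by viable cells. EC50 is the concentration giving 50% protection. CC50 was determined in parallel on cells.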

[3] = target: Human immunodeficiency virus type 1 integrase (Human immunodeficiency virus 1, UniProt Q7ZJM1); experiment: Inhibition of HIV1 His6-tagged integrase assessed as inhibition of interaction with recombinant flag-tagged LEDGF/p75 incubated for 30 mins prior to substrate addition measured after 1 hr by AlphaScreen assay; method in brief: as §1
Sequence of Human immunodeficiency virus type 1 integrase (Q7ZJM1 whole entry): as the sequence (Q7ZJM1 as listed by the source) above

[4] = system: Human immunodeficiency virus; experiment: Antiviral activity against HIV 3B infected in human MT4 cells assessed as inhibition of virus-induced cytopathic effect by MTT assay; format: functional, organism-based; details: Human immunodeficiency virus 1, 3B; method in brief: as §2

Compound	inhibition [1]	selectivity ratio [2]	pIC50 [3]	pEC50 [4]
COc1ccc(/C=C2\SC(=S)N(CC(=O)O)C2=O)cc1	36%	–	–	–
COc1ccc(/C=C2\SC(=S)N(CCC(=O)O)C2=O)cc1	66%	61	< 4.00	5.62
COc1ccc(/C=C2\SC(=S)N(C(C(=O)O)C(C)C)C2=O)cc1 (stereo not given)	–	–	4.38	–
CCOc1cc(/C=C2\SC(=S)N(C(C(=O)O)C(C)C)C2=O)ccc1O (stereo not given)	–	–	4.60	–
COc1ccc(/C=C2\SC(=S)N(C(C(=O)O)C(C)C)C2=O)cc1OC (stereo not given)	inactive	–	–	–
CC(C)C(C(=O)O)N1C(=O)/C(=C/c2cccc3ccccc23)SC1=S (stereo not given)	89%	–	4.73	–
COc1cc(/C=C2\SC(=S)N(C(C(=O)O)C(C)C)C2=O)ccc1O (stereo not given)	43%	–	–	–
COc1ccc2nc(/C=C3\SC(=S)N(C(C(=O)O)C(C)C)C3=O)ccc2c1 (stereo not given)	–	–	4.80	–
CC(C)C(C(=O)O)N1C(=O)/C(=C/c2ccc(O)cc2)SC1=S (stereo not given)	77%	–	4.36	–
COc1ccc(/C=C2\SC(=S)N(C(C)C(=O)O)C2=O)cc1 (stereo not given)	47%	–	–	–
CCOc1cc(/C=C2\SC(=S)N(C(C(=O)O)C(C)C)C2=O)ccc1OC (stereo not given)	20%	–	–	–
CCC(C(=O)O)N1C(=O)/C(=C/c2ccc(OC)cc2)SC1=S (stereo not given)	54%	–	< 4.00	–
CCOc1ccc(/C=C2\SC(=S)N(C(C(=O)O)C(C)C)C2=O)cc1OC (stereo not given)	28%	–	–	–
COc1ccc(/C=C2\SC(=S)N(C(C)CC(=O)O)C2=O)cc1 (stereo not given)	29%	–	–	–
